DNMT1 block: DNMT1 (human) enzyme inhibition | DNMT1 molecular beacon, Hinp1I cleavage, fluorescence | inhibition (reported as % activation of signal), % at 10 µM | 0.83% of 360,000 active | AID 588458; in the data active means inhibition above about 50%
Target sequence (P26358 504-1616 limits assumed): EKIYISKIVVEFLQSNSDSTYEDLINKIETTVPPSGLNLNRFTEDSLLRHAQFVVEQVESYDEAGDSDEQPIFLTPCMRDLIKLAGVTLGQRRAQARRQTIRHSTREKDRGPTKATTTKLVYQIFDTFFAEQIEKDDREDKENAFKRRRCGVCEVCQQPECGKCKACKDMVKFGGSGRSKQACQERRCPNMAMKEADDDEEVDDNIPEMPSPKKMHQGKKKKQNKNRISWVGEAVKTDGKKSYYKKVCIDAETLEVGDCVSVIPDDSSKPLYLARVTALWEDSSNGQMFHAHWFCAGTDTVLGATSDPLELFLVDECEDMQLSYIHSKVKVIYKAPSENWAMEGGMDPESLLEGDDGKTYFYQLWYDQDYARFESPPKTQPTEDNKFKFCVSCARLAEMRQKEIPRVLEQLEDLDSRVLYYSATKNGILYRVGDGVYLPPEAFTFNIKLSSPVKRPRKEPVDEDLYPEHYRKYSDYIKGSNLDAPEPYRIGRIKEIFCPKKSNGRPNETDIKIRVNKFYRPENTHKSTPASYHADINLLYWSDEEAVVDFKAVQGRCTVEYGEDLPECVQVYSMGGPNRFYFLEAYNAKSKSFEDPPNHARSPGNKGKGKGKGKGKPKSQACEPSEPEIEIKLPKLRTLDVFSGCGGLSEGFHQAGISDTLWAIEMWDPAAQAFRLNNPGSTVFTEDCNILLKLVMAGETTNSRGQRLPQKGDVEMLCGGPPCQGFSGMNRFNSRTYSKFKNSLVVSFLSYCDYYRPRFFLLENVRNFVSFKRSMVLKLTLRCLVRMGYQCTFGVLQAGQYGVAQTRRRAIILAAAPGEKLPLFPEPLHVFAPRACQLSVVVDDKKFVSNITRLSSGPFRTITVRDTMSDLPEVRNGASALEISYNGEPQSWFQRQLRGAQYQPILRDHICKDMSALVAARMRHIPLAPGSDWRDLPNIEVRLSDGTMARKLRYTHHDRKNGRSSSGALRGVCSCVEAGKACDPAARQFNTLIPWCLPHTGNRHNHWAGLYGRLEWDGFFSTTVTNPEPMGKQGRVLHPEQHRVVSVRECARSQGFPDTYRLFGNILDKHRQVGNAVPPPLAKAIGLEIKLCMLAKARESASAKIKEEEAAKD
SUMO1 PPI mod: modulators of human SUMO1-mediated protein-protein interactions. SUMO1 binding to a labelled peptide, TR-FRET, 1 h. 0.33% of 360,000 active. inhibition, % at 20 µM. P63165; in the data active means inhibition above about 37%
STEP inh: inhibitors of human striatal-enriched phosphatase STEP; AID 588621; P54829; 0.25% of 360,000 active; inhibition, % at 20 µM; recombinant STEP, OMFP fluorogenic substrate, fluorescence;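 active means inhibition at 20 µM, scaled per plate between control wells, above about 37%, limit read from the data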;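 further: 0% = DMSO with enzyme and substrate and 100% = substrate only without enzyme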
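System: STEP (striatal-enriched tyrosine phosphatase) enzyme, cell-free; medium: Bis-Tris pH 6.0 buffer with DTT, detergent; dosing: 20 µM, 1% DMSO; times: reaction 20 min, ambient temperature; detection: fluorescence, 480/540 nm; read-out basis: normalized % inhibition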
LMPTP inh: LMPTP (human) inhibition | 0.22% of 360,000 active | inhibition, % at 20 µM | recombinant LMPTP-A, OMFP fluorogenic substrate, fluorescence intensity | AID 651560;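 active means compounds that cut the enzyme signal by at least half of the control window in the single-dose screen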;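 further: plate controls were DMSO wells with enzyme plus substrate for no effect and substrate without enzyme for full effect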
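Test system: LMPTP-A phosphatase enzyme. Amount: LMPTP-A at 0.625 nM final in the reaction. Reagent: OMFP substrate, 400 µM final. Times: 50 min at room temperature. Signal: endpoint fluorescence intensity from OMFP dephosphorylation. Read-out basis: % inhibition. Benchmarks: no-enzyme and uninhibited controls.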
Scp-1 inhibitor: blocks human Scp-1 phosphatase activity; Q9GZU7; Recombinant Scp1, phosphopeptide, malachite green phosphate absorbance; inhibition, % at 20 µM; 0.88% of 340,000 active;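 active means inhibition above about 50% at 20 µM, limit read from the data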;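 further: plate controls were DMSO wells with enzyme for no effect and wells lacking enzyme for full effect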
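System: SCP-1 catalytic domain; Reagent: Phospho 17-mer peptide substrate; Doses: one concentration, 20 µM, with 1.0% DMSO; Incubation: 45 min room-temperature reaction, 5 min colour, 30 min stabiliser; Signal: Phosphate-binding colour reagent, absorbance read at 630 nm.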
CSN deneddyl inh: blocks human CSN-mediated cullin deneddylation; Purified CSN, SCF-Nedd8-OG deneddylation, fluorescence polarization; inhibition, % at 12.5 µM; Q92905; 0.38% of 360,000 active;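 active means pattern-corrected inhibition above about 35%, with an unprinted fluorescence ratio check between 0.5 and 1.5, limit read from the data, passing the limit was not always enough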;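 further: 0% = enzyme with substrate and 100% = substrate without enzyme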
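Test system: purified human Csn5 enzyme expressed in HEK293T cells. Amount: 0.24 nM enzyme. Reagent: SCFSkp2-Nedd8OG substrate at 10 nM final. Schedule: 90 min incubation of compound, enzyme and substrate at room temperature. Detection: fluorescence polarization. Read-out: % inhibition of substrate cleavage by Csn5.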
Scp-1 conf: Scp-1 (human) inhibition, single-dose confirmed | shares compounds with Scp-1 inhibitor | recombinant SCP-1 catalytic domain, phosphate release, malachite green absorbance | inhibition, % at 20 µM | 61% of 2,500 active | AID 540281;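 further: plate controls were DMSO with enzyme for no effect and buffer wells lacking enzyme for full effect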
MG interference: counter-screen for Scp-1 inhibitors: colorimetric interference; shares compounds with Scp-1 inhibitor; 2,500 tested, under 10 active; Colorimetric interference counterscreen, malachite green absorbance 630 nm; apparent inhibition (interference), % at 20 µM;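 further: compounds added after enzyme reaction finished so only phosphate colour detection is probed; plate controls were DMSO wells with completed Scp-1 reaction for no effect and substrate wells lacking enzyme for full effect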
Scp1 DSF: binds human Scp-1, shifting its melting temperature; shares compounds with Scp-1 inhibitor; Recombinant SCP1, Sypro Orange thermal shift Tm; thermal shift relative to vanadate control, % at 40 µM; 25% of 1,500 active;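 active means substances whose mean melting-temperature shift, as a percentage of the reference inhibitor's shift, reaches about 5.3%, limit read from the data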;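 further: 0% = Tm of DMSO wells and 100% = Tm with sodium orthovanadate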
DNMT1 inh conf: DNMT1 inhibition confirmation, single concentration; shares compounds with DNMT1 block; DNMT1 molecular beacon HinP1I cleavage, fluorescence; inhibition, % at 10 µM; 8% of 2,300 active;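 active means average inhibition of at least 30% in the single-concentration confirmation test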
DNMT1 interf: shows spectral interference in the DNMT1 beacon assay; 1% of 2,300 active; activation (fluorescence interference), % at 10 µM; DNMT1 molecular beacon spectral interference counterscreen, fluorescence 485/520; shares compounds with DNMT1 block;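 active means activation of at least 30% at 10 µM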;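 further: DNMT1 catalytic domain with a HinP1I cleavage step and a FAM/dabcyl DNA beacon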
The depositor's hits bear a star; nt = no result given. Only some compounds are listed: those with a hit (about 1.9% of all), similar ones and a draw of the others.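 How the source made its calls, unless noted: active means inhibition of at least 30% at 20 µM; inactive means the rest.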

SMILES	DNMT1 block	SUMO1 PPI mod	STEP inh	LMPTP inh	Scp-1 inhibitor	CSN deneddyl inh	Scp-1 conf	MG interference	Scp1 DSF	DNMT1 inh conf	DNMT1 interf
Cc1ccc(NC(=O)c2cc(-c3ccco3)nc3ccccc23)cc1S(=O)(=O)N1CCOCC1	68*	1	0	13	65*	37*	36*	-4	7.1*	10	3
O=C(O)c1ccc(N2C(=O)c3cccc4c(C(=O)O)ccc(c34)C2=O)cc1	91*	4	26	15	72*	29	45*	-21	12*	15	-3
O=C(O)C1CC(c2ccc(F)cc2)=NO1 (stereo not drawn)	86*	5	0	-2	52*	28	34*	-17	-5	13	4
Cc1nn(-c2ccccc2)c(C)c1/C=N/NC(=O)CSc1nnc(SCc2ccc(Cl)cc2)s1	-17	2	3	4	-4	0	nt	nt	nt	nt	nt
CCN1CCN(CCC(=O)Nc2ccc(Br)cc2)CC1	-3	0	0	-3	5	8	nt	nt	nt	nt	nt
CCn1c(SCC(=O)OC)nc2sc3c(c2c1=O)CCC3	70*	4	7	6	57*	15	64*	-11	-1	5	4
NC(=O)C1CCN(C(=O)c2cc(-c3ccc(Cl)s3)nc3ccccc23)CC1	0	-18	-2	1	7	3	nt	nt	nt	nt	nt
CCOc1cccc(=O)c2c(C)n(-c3ccc(C(=O)O)cc3)c(C)c12	94*	41*	31	3	60*	12	55*	-4	15*	2	0
COC(=O)c1sc(SC)c(-c2ccon2)c1C	1	3	0	1	-9	-7	nt	nt	nt	nt	nt
Cc1ccc2nc(NC(=O)c3ccc(-c4nc5ccccc5s4)s3)sc2c1	78*	44*	37	44	98*	52*	83*	-9	5	1	-7
O=C(CCS(=O)(=O)c1ccc(Br)cc1)NCc1ccco1	57*	26	35	2	75*	1	67*	-15	-4	5	6
O=c1oc(-c2ccccc2)nc2sc3c(c12)CCC3	96*	1	6	38	59*	6	34*	-18	-20	4	5
CCOc1cc(/C=C(\C#N)C(=O)Nc2cccc(C(=O)O)c2)ccc1OCc1ccccc1Cl	7	30	20	3	46	3	nt	nt	nt	nt	nt
CCCc1nc(SCC(=O)N2CCC(Cc3ccccc3)CC2)c2c(=O)n(C)c(=O)n(C)c2n1	-1	13	11	11	-12	1	nt	nt	nt	nt	nt
COc1cccc(=O)c2c(C)n(-c3ccc(C(=O)O)cc3)c(C)c12	63*	24	18	3	60*	5	29	-16	nt	3	-3
O=C(CSc1ncn[nH]1)NCc1ccccc1Cl	0	7	-2	-1	2	2	nt	nt	nt	nt	nt
